Measured values gathered from unrelated publications.
Target: Phosphatidylinositol 4-phosphate 5-kinase type-1 gamma (PIP5K1C, Homo sapiens, UniProt O60331)

Structure (SMILES)	assay	setting	remaining binding [%]
Nc1ncc2c(n1)-c1c([nH]c3ccc(C#CC4CC4)cc13)CCCC2	binding, competition with immobilised ligand	1 µM	57
N[C@@H]1CCN(c2nccc(-c3cnn4ncccc34)n2)C1	binding	1 µM	81
Cc1nc(C2CCN(C(=O)c3ccc(OC(F)(F)F)cc3N)CC2)c2ncc(N3CCN(C)CC3)cc2n1	cell-free assay, competition with immobilised ligand	1 µM	94
O=C(c1ccc(Nc2ncc(Cl)c(-c3cc4ccccc4s3)n2)cc1)N1CCC(N2CCCC2)CC1	binding, competition with immobilised ligand	1 µM	53
COc1ncc2cc3ccccc3nc2c1C#N	cell-free assay, competition with immobilised ligand	5 µM	89
Cc1cnn2ncc(-c3ccnc(N(C)C)n3)c2c1	binding	1 µM	100
O=C(NCCCN1CCOCC1)c1ccc(Nc2nccc(-c3cc4ccccc4s3)n2)cc1	binding, competition with immobilised ligand	1 µM	2.3
C[C@H]1CCN(c2nccc(-c3cnn4ncccc34)n2)C1	binding	1 µM	95
N#CC1(c2ccccn2)CCN(Cc2cc(C(=O)N3CCCC3)c(=O)n3ccccc23)CC1	cell-free assay, competition with immobilised ligand	1 µM	68
O=C(c1ccc(Nc2ncc(Cl)c(-c3ccc(Cl)s3)n2)cc1)N1CCC(N2CCCC2)CC1	binding, competition with immobilised ligand	1 µM	72
COc1cnc(Nc2cccc(S(N)(=O)=O)c2)nc1N1CCN(c2ccccc2)C(=O)C1	binding, competition with immobilised ligand	1 µM	95
CN(C(=O)c1ccccc1)c1cc(N(C)c2ccc3c(c2)CCc2ccc(C(=O)NCCN4CCOCC4)cc2C3=O)ccc1F	cell-free assay, competition with immobilised ligand	1 µM	80
CN(CCCC(F)(F)F)c1nccc(-c2cnn3ncccc23)n1	binding	1 µM	77
CNC(=O)Nc1ccc2c(c1)CC[C@@]21OC(=O)N(CC(=O)N(Cc2ccc(F)cc2)[C@@H](C)C(F)(F)F)C1=O	cell-free assay, competition with immobilised ligand	1 µM	100
CN(C)c1nccc(-c2cnc3ncccn23)n1	binding	1 µM	100
C[C@@]1(Cc2ccc(C#N)cc2)C(=O)N(c2cc(Cl)cc(Cl)c2)c2ncc(C(=O)NC3(c4nc(C5CCC5)no4)CC3)n21	cell-free assay, competition with immobilised ligand	1 µM	100
O=C(Nc1c[nH]nc1C(=O)NC1CCNCC1)c1cc(F)cc(F)c1	binding, competition with immobilised ligand	1 µM	87
C[C@@H]1CN(c2cc(-c3n[nH]c4ccc(OC5(C)CC5)cc34)ncn2)C[C@H](C)O1	cell-free assay, competition with immobilised ligand	0.1 µM	92
CNC(=O)[C@@H]1CC[C@@H](n2c(-c3ccc4cnccc4c3)nc3ccc(C(=O)NCc4cccc(C(N)=O)c4)cc32)C1	binding, competition with immobilised ligand	1 µM	80
